# Published values from different studies.
# Lines come from different studies, so protocols differ.
# Cell line: MCF7
# Effect on: cell growth or viability
SMILES,method,time,IC50
O=C(NCc1ccc(C(F)(F)F)cc1)c1cn(Cc2ccc(Cl)cc2)c2ccc(Oc3ccccc3)cc2c1=O,MTT,48 h,109 µM
CC[C@H](C)[C@@H]([C@@H](CC(=O)N1CCC[C@H]1[C@H](OC)[C@@H](C)C(=O)N[C@H](C)[C@@H](O)c1ccccc1)OC)N(C)C(=O)[C@@H](NC(=O)[C@@H](NC)C(C)C)C(C)C,CCK-8,,0.0106 µM
O=C(NCc1ccc(C(F)(F)F)cc1)c1cn(Cc2ccc(F)cc2)c2ccc(Oc3ccccc3)cc2c1=O,MTT,48 h,183 µM
CC(=O)c1c(C)c2cnc(Nc3ccc(C4CCN(CCS(C)(=O)=O)CC4)cn3)nc2n(C2CCCC2)c1=O,ATP luminescence,72 h,0.143 µM
COc1c(C)c2c(c(O)c1C/C=C(\C)CCC(=O)O)C(=O)OC2,,,0.741 µM
Fc1ccc2c(-c3nc(Cc4ccccc4)cs3)nn(Cc3ccc(Cl)cc3Cl)c2c1,,48 h,32.9 µM
C#CCn1c(C(=O)/C=C/c2ccc(F)cc2)nc2ccccc21,LDH,48 h,2.48 µM
O=C(NCc1ccc(F)cc1)c1cn(Cc2ccc(F)cc2)c2ccc(Oc3ccccc3)cc2c1=O,MTT,48 h,327 µM
c1ccc([Se][Au]=[c]2n(C3CCCCC3)ccn2C2CCCCC2)cc1,crystal violet,,1 µM
Cc1ccc(CNC(=O)c2cn(Cc3ccc(Cl)cc3)c3ccc(Oc4ccccc4)cc3c2=O)cc1,MTT,24 h,> 500 µM
CC(=O)N[C@H]1[C@@H](O[C@@H]2O[C@H](C[C@@H](O)[C@H]3O[C@@H](n4ccc(=O)[nH]c4=O)[C@H](O)[C@@H]3O)[C@H](O)[C@H](O)[C@H]2NC(=O)/C=C/CCCCCCCCCC(C)C)O[C@H](CO)[C@@H](O)[C@@H]1O,WST-1,,0.52 µM
O=C(NCc1ccc(Cl)cc1)c1cn(Cc2ccc(Cl)cc2)c2ccc(Oc3ccccc3)cc2c1=O,MTT,24 h,481 µM
CC[C@@]1(O)C(=O)OCc2c1cc1n(c2=O)Cc2cc3ccccc3nc2-1,SRB,48 h,0.067 µM
N.N.[Cl][Pt][Cl],MTT,,46.1 µM
N.N.[Cl][Pt][Cl],MTT,48 h,27.8 µM
N.N.[Cl][Pt][Cl],MTT,72 h,61.6 µM
